Measurements from ChEMBL document CHEMBL5661981 (PLoS One, 2011).
Active and inactive are the calls of the source. The calls are words filed in the database; no cut-off is given here.

Legend:
[1] = test system: SK-OV-3; assay: Antitumor activity against human SK-OV-3 cells over expressing ErbB2 xenografted in nude mouse assessed as reduction in growth at 50 mg/kg, po administered twice daily for 28 days; type: functional, organism-based; conditions: time 28.0 day
[2] = test system: Calu-3; assay: Antitumor activity against human Calu-3 cells over expressing ErbB2 xenografted in nude mouse assessed as reduction in growth at 50 mg/kg, po administered twice daily for 28 days; type: functional, organism-based; conditions: time 28.0 day
[3] = Toxicity in nude mouse xenografted with human SK-OV-3 cells over expressing ErbB2 assessed as effect on body weight at 25 to 100 mg/kg, po administered twice daily for 28 days; type: organism-based; conditions: in vivo, 672 h, dose 25-100 mg/kg, time 28 day
[4] = test system: SK-OV-3; assay: Antitumor activity against human SK-OV-3 cells over expressing ErbB2 xenografted in nude mouse assessed as reduction in growth at 25 to 100 mg/kg, po administered twice daily for 7 days relative to control; type: functional; design: scale not given: the % may be the effect or the level left; conditions: dose 25-100 mg/kg, time 7 day
[5] = test system: HO-8910; assay: Antitumor activity against human HO-8910 cells xenografted in nude mouse assessed as reduction in growth at 25 to 100 mg/kg, po administered twice daily for 21 days; type: functional, organism-based; conditions: dose 25-100 mg/kg, time 21.0 day
[6] = test system: Mus musculus; assay: In vivo inhibition of EGFR phosphorylation in human SK-OV-3 cells over expressing ErbB2 xenografted in nude mouse at 100 mg/kg, po measured after 2 to 24 hrs by Western blot analysis; type: functional, organism-based; conditions: time lower 2.0 hrs, time upper […]
Outline: (§1)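 Nude mice bearing established SK-OV-3 tumors (~200 mm3) given a single 100 mg/kg dose; tumor extracts collected at indicated times and EGFR and ErbB2 phosphorylation assessed by immunoblotting.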

[7] = test system: SK-OV-3; assay: Antiproliferative activity against human SK-OV-3 cells assessed as decrease in number of colony formation at 0.1 to 5 uM after 1 to 2 weeks by microscope analysis; type: functional, cell-based; conditions: dose 0.1-5 µM, time 1-2 weeks
Outline: (§2)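 Cells at 8000/mL exposed to drug in 1 mL 0.3% basal medium Eagle's agar with 10% FBS; kept 2 weeks at 37°C, 5% CO2. Average colony number counted and colonies photographed; mean of triplicate samples, SE bars, Student's test.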

[8] = Toxicity in FVB-2/Nneu transgenic mouse breast cancer model assessed as decrease in body weight at 25 to 100 mg/kg, po administered twice daily for 21 days relative to control; type: organism-based; design: scale not given: the % may be the effect or the level left; conditions: in vivo, 504 h, dose 25-100 mg/kg, time 21 day
[9] = test system: SK-OV-3; assay: Antitumor activity against human SK-OV-3 cells over expressing ErbB2 xenografted in nude mouse assessed as reduction in growth at 25 to 100 mg/kg, po administered twice daily for 28 days; type: functional, organism-based; conditions: dose 25-100 mg/kg, time 28.0 day
[10] = test system: NCI-H23; assay: Antiproliferative activity against human NCI-H23 cells assessed as reduction in cell viability after 72 hrs by SRB assay; type: functional, cell-based; conditions: NCI-H23, 72 h
Outline: (§3)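 Cell lines from ATCC; exposed to indicated concentrations for 72 h and growth read by sulforhodamine B (SRB) assay; IC50 values derived.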

[11] = test system: A549; assay: Antiproliferative activity against human A549 cells assessed as decrease in number of colony formation at 0.1 to 5 uM after 1 to 2 weeks by microscope analysis; type: functional, cell-based; conditions: dose 0.1-5 µM, time 1-2 weeks; outline: as §2
[12] = test system: A549; assay: Antiproliferative activity against human A549 cells assessed as reduction in cell viability after 72 hrs by SRB assay; type: functional, cell-based; conditions: A549, 72 h; outline: as §3
[13] = test system: SK-OV-3; assay: Antiproliferative activity against human SK-OV-3 cells transfected with EGFR siRNA assessed as reduction in cell viability at 1.25 to 6.25 uM after 72 hrs by SRB assay; type: functional, cell-based; conditions: dose 1.25-6.25 µM
Outline: (§4)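 SK-OV-3 cells transfected with siRNA (final 50 nmol/L; one ErbB2 pair, two independent EGFR pairs, plus control siRNA) using oligofectamine; drug added 48 h after transfection, growth measured by SRB. Three independent experiments; significance by t test.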

[14] = test system: NIH3T3; assay: Antiproliferative activity against mouse NIH3T3 cells harboring EGFR T790M/L858R double mutant assessed as reduction in cell viability after 72 hrs by SRB assay; type: functional, cell-based; conditions: dose 0.19-6.25 µM
Outline: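 Parental NIH3T3 and laboratory-built NIH3T3 overexpressing EGFR T790M/L858R treated with indicated concentrations for 72 h; viability by sulforhodamine B; IC50 from three independent experiments.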

[15] = test system: Epidermal growth factor receptor (Homo sapiens), P00533 [L858R,T790M]; conditions: NCI-H1975, dose 10-100 nM, time 4.25 hrs
[16] = test system: Epidermal growth factor receptor (Homo sapiens), P00533 [L858R,T790M]; conditions: NIH3T3, dose 1-100 nM, time 6.0 hrs
[17] = test system: Mus musculus; assay: In vivo inhibition of ErbB2 phosphorylation in human SK-OV-3 cells over expressing ErbB2 xenografted in nude mouse at 100 mg/kg, po measured after 2 to 24 hrs by Western blot analysis; type: functional, organism-based; conditions: time lower 2.0 hrs, time upper […]; outline: as §1
[18] = test system: SK-OV-3; assay: Antiproliferative activity against human SK-OV-3 cells assessed as reduction in cell viability after 72 hrs by SRB assay; type: functional, cell-based; conditions: SK-OV-3, 72 h; outline: as §3
[19] = test system: NCI-H1975; assay: Antiproliferative activity against human NCI-H1975 cells harboring EGFR T790M/L858R double mutant assessed as reduction in cell viability after 72 hrs by SRB assay; type: functional, cell-based; conditions: dose 0.19-6.25 µM; outline: as §3
[20] = test system: Epidermal growth factor receptor (Homo sapiens), P00533 [L858R,T790M]; conditions: NCI-H1975, dose 10-100 nM, time 4.25 hrs; remark: listed apart in the source
[21] = test system: Calu-3; assay: Antitumor activity against human Calu-3 cells over expressing ErbB2 xenografted in nude mouse assessed as reduction in growth at 25 to 100 mg/kg, po administered twice daily for 21 days; type: functional, organism-based; conditions: dose 25-100 mg/kg, time 21.0 day
[22] = test system: SK-OV-3; assay: Antiproliferative activity against human SK-OV-3 cells transfected with ErbB2 siRNA assessed as reduction in cell viability at 1.25 to 6.25 uM after 72 hrs by SRB assay; type: functional, cell-based; conditions: dose 1.25-6.25 µM; outline: as §4
[23] = test system: Epidermal growth factor receptor (Homo sapiens), P00533 [L858R,T790M]; conditions: NCI-H1975, dose 10-100 nM, time 4.25 hrs; remark: listed apart in the source
[24] = test system: Mus musculus; assay: Antitumor activity against FVB-2/Nneu transgenic mouse breast cancer model assessed as reduction in tumor growth at 25 to 100 mg/kg, po administered twice daily for 11 days relative to control; type: functional; design: scale not given: the % may be the effect or the level left; conditions: dose 25-100 mg/kg, time 11 day
[25] = test system: A549; assay: Antitumor activity against human A549 cells xenografted in nude mouse assessed as reduction in growth at 25 to 100 mg/kg, po administered twice daily for 32 days; type: functional, organism-based; conditions: dose 25-100 mg/kg, time 32.0 day
[26] = test system: Mus musculus; assay: Antitumor activity against FVB-2/Nneu transgenic mouse breast cancer model assessed as reduction in tumor growth at 25 to 100 mg/kg, po administered twice daily for 21 days; type: functional, organism-based; conditions: dose 25-100 mg/kg, time 21.0 day
[27] = test system: MDA-MB-468; assay: Antiproliferative activity against human MDA-MB-468 cells assessed as reduction in cell viability after 72 hrs by SRB assay; type: functional, cell-based; conditions: MDA-MB-468, 72 h; outline: as §3

Epidermal growth factor receptor (Homo sapiens), P00533 [L858R,T790M], sequence (P00533 whole entry T790M/L858R, looked up): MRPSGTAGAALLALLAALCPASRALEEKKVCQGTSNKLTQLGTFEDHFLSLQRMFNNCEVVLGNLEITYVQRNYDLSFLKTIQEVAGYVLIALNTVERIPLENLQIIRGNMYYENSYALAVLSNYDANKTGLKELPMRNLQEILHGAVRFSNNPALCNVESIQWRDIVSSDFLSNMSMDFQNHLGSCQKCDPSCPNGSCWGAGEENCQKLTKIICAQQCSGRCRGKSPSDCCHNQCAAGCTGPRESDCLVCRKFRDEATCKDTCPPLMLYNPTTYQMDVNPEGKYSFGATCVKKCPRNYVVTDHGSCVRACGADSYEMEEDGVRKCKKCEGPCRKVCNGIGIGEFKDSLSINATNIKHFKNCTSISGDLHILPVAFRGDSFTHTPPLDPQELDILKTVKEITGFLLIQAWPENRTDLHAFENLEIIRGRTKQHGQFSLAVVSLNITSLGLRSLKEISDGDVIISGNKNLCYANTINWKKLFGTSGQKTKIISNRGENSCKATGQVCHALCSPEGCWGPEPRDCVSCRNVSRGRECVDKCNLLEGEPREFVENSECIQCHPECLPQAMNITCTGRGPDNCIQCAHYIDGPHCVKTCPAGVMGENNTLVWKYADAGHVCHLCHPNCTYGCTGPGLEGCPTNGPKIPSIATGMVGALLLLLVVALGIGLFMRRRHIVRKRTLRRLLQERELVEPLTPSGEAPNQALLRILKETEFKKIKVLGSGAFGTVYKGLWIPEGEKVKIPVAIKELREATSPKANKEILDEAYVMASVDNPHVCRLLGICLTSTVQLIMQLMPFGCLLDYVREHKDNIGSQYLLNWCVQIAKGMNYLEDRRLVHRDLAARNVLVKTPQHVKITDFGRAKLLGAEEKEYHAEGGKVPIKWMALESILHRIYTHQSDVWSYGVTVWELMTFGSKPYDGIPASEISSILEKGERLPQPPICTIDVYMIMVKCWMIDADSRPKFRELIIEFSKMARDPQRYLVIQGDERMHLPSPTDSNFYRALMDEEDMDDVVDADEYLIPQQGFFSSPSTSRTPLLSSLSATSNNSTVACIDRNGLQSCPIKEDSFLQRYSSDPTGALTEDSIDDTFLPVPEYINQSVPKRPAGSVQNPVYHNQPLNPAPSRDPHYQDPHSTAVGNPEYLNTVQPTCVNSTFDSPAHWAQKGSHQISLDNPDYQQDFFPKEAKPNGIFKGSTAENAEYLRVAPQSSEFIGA

In the case of `CS(=O)(=O)CCNCc1ccc(-c2ccc3ncnc(Nc4ccc(OCc5cccc(F)c5)c(Cl)c4)c3c2)o1`, the Activity [1] is reported as “Active” and the Activity [2] is reported as “Active”.

For `C=CC(=O)Nc1ccc2ncnc(Nc3ccc(OCc4cccc(F)c4)c(Cl)c3)c2c1` [ALLITINIB], the Activity [3] was “Non-Toxic”, the Activity [4] was about 100% and the Activity [5] was “Active”. The inhibition [6] was “Active”, the Activity [7] was “Active” and the Activity [8] was under 20%. For the same compound, the Activity [9] was “Active”, the IC50 [10] was 6.2 µM and the Activity [11] was “Active”. The IC50 [12] was 6.2 µM, the Activity [13] was “Active” and the Activity [14] was “Dose-Dependent Effect”. For the same compound, the inhibition [15] was “Dose-Dependent Effect”, the inhibition [16] was “Active” and the inhibition [17] was “Active”. The IC50 [18] was 6.2 µM, the inhibition [19] was “Dose-Dependent Effect” and the inhibition [20] was “Dose-Dependent Effect”. For the same compound, the Activity [21] was “Active”, the Activity [22] was “inactive” and the inhibition [23] was “Dose-Dependent Effect”. The Activity [24] was about 100%, the Activity [25] was “Active” and the Activity [26] was “Active”. For the same compound, the IC50 [27] was 6.2 µM.
